# Active and inactive are the calls of the source. The calls are words filed in the database; no cut-off is given here.
# Key:
# Assay type in all cases: functional
# [1] = target: T1, Transcriptional activator protein LuxR (Aliivibrio fischeri, UniProt P12746); assay: Antagonist activity at Vibrio fischeri LuxR expressed in Escherichia coli NM522 coexpressing LuxCDABE assessed as inhibition of 3-oxoC6-HSL-induced quorum sensing activation measured after 4 to 5 hrs by reporter gene assay
# T1 sequence (P12746 whole entry): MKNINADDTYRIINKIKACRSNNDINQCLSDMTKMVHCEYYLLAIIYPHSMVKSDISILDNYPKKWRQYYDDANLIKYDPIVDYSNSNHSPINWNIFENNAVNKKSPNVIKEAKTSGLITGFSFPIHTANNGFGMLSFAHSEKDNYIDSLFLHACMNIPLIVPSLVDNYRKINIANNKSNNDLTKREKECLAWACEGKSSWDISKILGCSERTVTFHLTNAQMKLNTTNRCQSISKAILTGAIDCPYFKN
# How it was run: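 The inhibition read-out is the decrease in bioluminescence induced by 200 nM 3-oxo-C6-HSL in E. coli carrying pSB401 (V. fischeri luxR/luxI promoter fused to P. luminescens luxCDABE). Cells were grown to exponential phase in Luria broth with tetracycline at 30 °C. Light was quantified by luminometer in microtitre plates after 4–5 h, when the ratio of induced to background light peaked.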
# [2] = target: T2, Transcriptional activator protein LuxR (Aliivibrio fischeri) (UniProt P12746); assay: Agonist activity at Vibrio fischeri LuxR expressed in Escherichia coli NM522 coexpressing LuxCDABE assessed as activation of 3-oxoC6-HSL-induced quorum sensing activation at 200 uM measured after 4 to 5 hrs by reporter gene assay
# T2 sequence (whole entry): T1 sequence (P12746 whole entry)
# How it was run: (§1)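 E. coli biosensor carrying pSB401, in which V. fischeri luxR and the luxI promoter drive P. luminescens luxCDABE. Cultures were grown to exponential phase in Luria broth with tetracycline (20) at 30 °C. Analogues were added alone at up to 200 in microtitre plates. Luminescence was read after 4–5 h, at the maximal ratio of induced to background light. EC50 is the concentration giving 50% bioluminescence intensity.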
# [3] = target: T2, Transcriptional activator protein LuxR (Aliivibrio fischeri); assay: Agonist activity at Vibrio fischeri LuxR expressed in Escherichia coli NM522 coexpressing LuxCDABE assessed as activation of 3-oxoC6-HSL-induced quorum sensing activation measured after 4 to 5 hrs by reporter gene assay relative to control; how it was run: as §1
# [4] = target: T1, Transcriptional activator protein LuxR; assay: Agonist activity at Vibrio fischeri LuxR expressed in Escherichia coli NM522 coexpressing LuxCDABE assessed as activation of 3-oxoC6-HSL-induced quorum sensing activation measured after 4 to 5 hrs by reporter gene assay; how it was run: as §1
Activity [2],IC50 ([1]; read-out: IC50),SMILES,other results
–,> 200 µM,CCCCCCn1nnnc1CC(=O)OCC,–
inactive,–,CCCCCc1cn(CC(N)=O)nn1,IC50 [1]: Not Active
inactive,–,CCCCCCCCCCCCn1cc(CC(=O)OCC)nn1,–
inactive,–,CCCCCn1cc(CC(=O)OCC)nn1,–
inactive,–,CCCCCn1cc(CC(=O)O)nn1,–
inactive,–,CCCCCCCCCCCCc1cn(CC(=O)OCC)nn1,–
inactive,94 µM,CCCCCc1cn(CC(=O)OCC)nn1,–

# The next lines start with the compound.
SMILES,Activity [2],IC50 ([1]; read-out: IC50),other results
CCCCCc1cn(CC(=O)O)nn1,inactive,–,IC50 [1]: Not Active
CCCCCn1nnnc1C1CCOC1=O (racemic),–,80 µM,–
CCCCCCc1nnnn1C1CCOC1=O (racemic),–,–,Activity [3]: 102 RLU; EC50 [4]: 35 µM
CCCCCCn1nnnc1C1CCOC1=O (racemic),–,74 µM,–
CCCCCc1cn(CC(=O)NO)nn1,inactive,–,IC50 [1]: Not Active
CCCCCc1cn(C2CCOC2=O)nn1 (racemic),inactive,51 µM,–
CCCCCCCCCCCCn1cc(CC(=O)O)nn1,inactive,–,–
CCCCCCCCCCCCc1cn(CC(=O)O)nn1,inactive,–,–
CCCCn1nnnc1C1CCOC1=O (racemic),–,> 200 µM,–
CCCCCc1nnnn1C1CCOC1=O (racemic),–,–,Activity [3]: 59 RLU; EC50 [4]: 10 µM

# From ChEMBL document CHEMBL2062442, “Synthesis and biological evaluation of new N-acyl-homoserine-lactone analogues, based on triazole and tetrazole scaffolds, acting as LuxR-dependent quorum sensing modulators” (Bioorg Med Chem, 2012)
